Screening data as filed in PubChem.
Kir21 inh = inhibitors of mouse Kir2.1 inward-rectifier potassium channel. AID 1672. HEK293-Kir2.1, FluxOR thallium flux fluorescence; hits give low values. 310,000 tested, 0.85% active. B-score at 10 µM. P35561;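 active = fluorescence ratio B-score at or below minus 3 SD of library scores, with starting-brightness B-score within 2 SD, cut at about -4.2 in these data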;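 note: channel flux triggered by added potassium and thallium sulfate stimulus; B-score of peak minus minimum fluorescence over baseline after thallium stimulus; more negative B-score means stronger Kir2.1 block with less thallium influx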
KCNQ1 inh = inhibitors of human KCNQ1 potassium channel; AID 2642; CHO-K1 KCNQ1, FluxOR thallium flux fluorescence; hits give high values; 310,000 tested, 1.3% active; P51787; B-score at 10 µM;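 active = compounds whose thallium flux B-score, printed positive for inhibition, exceeds three library SD while starting fluorescence stays within three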;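 note: channel opened by potassium depolarization with thallium stimulus after 20 min compound exposure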
hERG rescue = hERG (human) protection from proarrhythmic block; Q12809; CHO-hERG, FluxOR thallium flux, dofetilide IC70 present; activation (rescue from dofetilide block), less the hit threshold, % at 10 µM; 310,000 tested, 0.51% active; AID 1511;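 active = activation above the mean of controls blocked by dofetilide plus 5 SD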;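 note: thallium influx through hERG after potassium depolarization seen as dye fluorescence rise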
Target sequence (Q12809 whole entry, looked up): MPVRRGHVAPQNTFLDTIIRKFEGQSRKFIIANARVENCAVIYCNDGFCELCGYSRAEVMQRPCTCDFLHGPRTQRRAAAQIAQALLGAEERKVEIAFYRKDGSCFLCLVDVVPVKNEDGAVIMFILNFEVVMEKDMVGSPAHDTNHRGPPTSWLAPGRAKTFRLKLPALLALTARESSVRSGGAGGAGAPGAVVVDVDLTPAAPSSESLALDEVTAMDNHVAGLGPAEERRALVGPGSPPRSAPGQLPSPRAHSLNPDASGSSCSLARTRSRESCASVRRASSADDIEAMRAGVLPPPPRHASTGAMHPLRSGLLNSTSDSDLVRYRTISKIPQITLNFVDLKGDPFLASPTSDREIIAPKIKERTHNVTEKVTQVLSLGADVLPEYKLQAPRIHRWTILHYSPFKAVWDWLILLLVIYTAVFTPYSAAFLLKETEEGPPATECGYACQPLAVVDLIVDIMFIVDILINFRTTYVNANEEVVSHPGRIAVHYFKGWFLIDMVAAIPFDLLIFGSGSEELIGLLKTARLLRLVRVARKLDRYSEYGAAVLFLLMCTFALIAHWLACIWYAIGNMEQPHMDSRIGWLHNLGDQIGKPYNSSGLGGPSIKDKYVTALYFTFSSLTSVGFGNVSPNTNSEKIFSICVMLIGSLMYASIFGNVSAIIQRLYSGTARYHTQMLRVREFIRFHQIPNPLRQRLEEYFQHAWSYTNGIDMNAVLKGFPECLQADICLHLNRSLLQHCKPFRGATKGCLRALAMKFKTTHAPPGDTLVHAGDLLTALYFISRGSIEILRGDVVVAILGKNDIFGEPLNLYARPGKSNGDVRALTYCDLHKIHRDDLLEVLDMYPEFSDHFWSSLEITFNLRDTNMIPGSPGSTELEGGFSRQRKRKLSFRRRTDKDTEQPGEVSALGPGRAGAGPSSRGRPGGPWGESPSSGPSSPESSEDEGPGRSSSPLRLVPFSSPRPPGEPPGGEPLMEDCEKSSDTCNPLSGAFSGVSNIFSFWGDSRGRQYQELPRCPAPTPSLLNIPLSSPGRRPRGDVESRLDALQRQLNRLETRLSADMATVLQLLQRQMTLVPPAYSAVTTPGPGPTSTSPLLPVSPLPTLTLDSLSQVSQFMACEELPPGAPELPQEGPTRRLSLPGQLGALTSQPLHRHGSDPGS
KCNK3 inh = human KCNK3 channel inhibition, primary screen; O14649; CHO-KCNK3 thallium flux, FluxOR fluorescence; hits give low values; B-score at 10 µM; 340,000 tested, 0.84% active; AID 602410;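 active = B-score under library mean minus 4 SD, starting fluorescence ratio at most library mean plus 5 SD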;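 note: more negative B-score means stronger inhibition of thallium flux through KCNK3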
KCNQ1 pot = potentiates or activates the human KCNQ1 potassium channel | 310,000 tested, 0.35% active | CHO-K1 KCNQ1, thallium flux FluxOR fluorescence; hits give high values | B-score at 10 µM | AID 2648 | P51787;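 active = fluorescence ratio B-score, a plate-corrected score, at least three library SD, with initial intensity B-score within 5 SD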
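Medium – assay buffer, equal DMSO in all wells · Material – CHO-K1 cell line with stable KCNQ1 potassium channel expression · Signal – kinetic FluxOR thallium fluorescence, 10-s 1-Hz baseline, 110-s post-stimulus read · Compound – single concentration per compound, DMSO matched to controls · Schedule – 37 °C overnight plating, 90-min dark dye load, 20-min compound pretreatment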
KCNK9 inh = inhibitors of human KCNK9 two-pore domain potassium channel. AID 488922. HEK293 KCNK9, FluxOR thallium flux fluorescence; hits give low values. Q9NPC2. 310,000 tested, 1.2% active. B-score at 10 µM;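 active = ratio B-score over 3 SD below the library mean, with starting fluorescence within 5 SD of its mean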;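 note: negative B-score means less thallium flux so channel inhibition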
KCNK9 inh conf = human KCNK9 inhibitor confirmation; AID 492992; inhibition, % at 10 µM; HEK293 KCNK9 cells, FluxOR thallium flux fluorescence; 4,900 tested, 43% active; shares compounds with KCNK9 inh;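 active = thallium signal inhibited by more than 5 SD of the compound-free buffer control wells, on both duplicate plates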;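 note: 0% = assay buffer control wells without compound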
Kir2-1 spec = tests whether KCNK9 modulators also affect mouse Kir2.1; shares compounds with KCNK9 inh; Kir2.1 cells, FluxOR thallium flux fluorescence; inhibition, % at 10 µM; 4,900 tested, 4% active;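 active = thallium signal drop more than 5 SD beyond the mean of the no-compound control wells, seen in both duplicate plates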;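 note: signal is fluorescence rise after thallium addition divided by baseline fluorescence; plate controls were assay buffer only for no effect and full block by chlorpromazine control for full effect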
KCNK9 uninduced = non-induced cell nonspecific activity of KCNK9 modulators. shares compounds with KCNK9 inh. non-induced KCNK9-HEK293, FluxOR thallium flux. inhibition, % at 10 µM. 4,900 tested, 40% active. AID 492997;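 active = thallium signal drop beyond 5 SD of the untreated control mean, on both duplicate plates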;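 note: plate controls were buffer only IC0 wells for no effect and SID17386958 at its maximal inhibitory level for full effect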
* = called active by the depositor; i = inactive; / = no result shown. This is a sample that favours compounds with a hit; in the whole collection about 3.7% have one here.

SMILES | Kir21 inh | KCNQ1 inh | hERG rescue | KCNK3 inh | KCNQ1 pot | KCNK9 inh | KCNK9 inh conf | Kir2-1 spec | KCNK9 uninduced
Cc1cc(C(=O)CCC(=O)N2CCN(c3ccccc3F)CC2)c(C)s1 | 0.42 | i | -26 | i | i | i | i | i | i
CCC1=NN(C(=O)COc2ccccc2)C(O)(c2ccc(Br)cc2)C1 (stereo not drawn) | -3.2 | i | -4 | i | i | -17* | 52%* | i | 35%*
CCc1ccc(NC(=O)COc2ccc(F)cc2C(=O)c2cnn(-c3ccccc3)c2)cc1 | -0.45 | i | -10 | i | i | i | i | i | i
O=C(O)c1cnc2[nH]c3ccccc3n2c1=O | 0.01 | i | -10 | i | i | i | / | / | /
Cc1ccccc1C(=O)N1CCN(C(c2ccccc2)c2ccccc2)CC1 | 0 | i | -9 | i | i | i | / | / | /
CCCN(CCC)C(=O)c1cc(S(=O)(=O)N2CCCCC2)c[nH]1 | 1.3 | i | -14 | i | i | i | / | / | /
COc1ccc(NC(C)C(=O)Nc2ccc(C#N)cc2)cc1Cl (stereo not drawn) | -1.1 | i | -12 | i | i | i | / | / | /
CC(C(=O)Nc1ccc(Cl)cc1)N(C)Cc1cccs1 (stereo not drawn) | -0.86 | i | -4 | i | i | -11* | 56%* | i | 25%*
COc1ccc(CNC(=S)NCc2ccc(Cl)cc2)cc1OC | 1.3 | i | -6 | i | i | i | / | / | /
CN(C)/C=N/C(=S)Nc1ccc(Cl)cc1Cl | -0.56 | i | -2 | i | i | i | / | / | /
O=C(Nc1ccncc1)c1c(F)c(F)c(F)c(F)c1F | 1.2 | i | 1 | i | i | -11* | 36%* | i | 28%*
C(=C\c1ccccc1)/CN1CCN(Cc2nc(Cc3ccccc3)no2)CC1 | -0.13 | i | -10 | i | i | i | i | i | i
CC(C)NC(=O)c1cnc(N2CCN(c3ccccn3)CC2)c2ccccc12 | 2.1 | i | -3 | i | i | i | / | / | /
COC(=O)C(C(=O)OC)C(CC(=O)c1ccc(Br)cc1)c1ccccc1 (stereo not drawn) | / | / | / | i | / | / | / | / | /
Cc1cc(C)cc(OCC(=O)O/N=C(\N)c2ccccc2Cl)c1 | 0.92 | i | -6 | i | i | i | i | i | i
Clc1ccc(/C=C\c2nccc3c2[nH]c2ccccc23)cc1 | 1.6 | i | -19 | i | i | i | / | / | /
CC1(C)C2CC=C(/C=N/NC(=S)NCCc3ccccc3)C1C2 (stereo not drawn) | 2.3 | i | -18 | i | i | i | i | i | i
Cc1ccccc1NC(=O)c1cc2c(C)nc3ccccc3c2o1 | 0.14 | i | -13 | i | i | i | / | / | /
Cc1sc2ncnc(N3CCCC(C)C3)c2c1C (stereo not drawn) | 0.21 | i | -6 | i | i | i | / | / | /
CCOc1cc(CNc2ccc(Br)cc2)cc(Br)c1OCC(=O)NC(C)(C)C | -0.15 | i | 2 | i | i | -9.2* | 47%* | i | 40%*
Cc1cc(C)c(OC2(c3ccccc3)OC(=O)c3ccccc32)c(C)c1 (stereo not drawn) | 1.8 | i | -9 | i | i | -17* | 69%* | i | 47%*
COc1cc2ncnc(N[C@H](C)c3ccccc3)c2cc1OC | 1 | i | -8 | i | i | i | / | / | /
Oc1ccc(NCc2cccc(OCc3ccc(F)cc3)c2)cc1 | 1.5 | i | -23 | i | i | i | / | / | /
Cc1c(CCCN)c2ccccc2n1Cc1ccccc1 | -1.4 | i | -13 | i | i | i | / | / | /
